Assay results from ChEMBL document CHEMBL1138494, “Human glucagon receptor antagonists with thiazole cores. A novel series with superior pharmacokinetic properties” (J Med Chem, 2009).
Calls of active or inactive are those of the source. The calls are words filed in the database; no cut-off is given here.

Experiments:
Glucagon receptor [1] = target: T1, Glucagon receptor (Homo sapiens, UniProt P47871); test: Displacement of [125I]porcine glucagon from human recombinant glucagon receptor expressed in BHK cells by scintillation proximity assay; format: cell-based
Homo sapiens [2] = organism: Homo sapiens; test: Selectivity for human recombinant glucagon receptor over human GLP1R
Homo sapiens [3] = organism: Homo sapiens; test: Selectivity ratio of IC50 for human recombinant glucagon receptor to IC50 for human recombinant GIPR
Summary of the method: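 Competition binding of compounds to recombinant human glucagon and GIP receptors on BHK cell membranes, run in parallel as a scintillation proximity assay and, for selected compounds, as a membrane filtration assay.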

[4] = target: T2, Gastric inhibitory polypeptide receptor (Homo sapiens, UniProt P48546); test: Displacement of [125I]porcine GIP from human recombinant GIPR receptor expressed in BHK cells by scintillation proximity assay; format: cell-based
T2 sequence (P48546 whole entry): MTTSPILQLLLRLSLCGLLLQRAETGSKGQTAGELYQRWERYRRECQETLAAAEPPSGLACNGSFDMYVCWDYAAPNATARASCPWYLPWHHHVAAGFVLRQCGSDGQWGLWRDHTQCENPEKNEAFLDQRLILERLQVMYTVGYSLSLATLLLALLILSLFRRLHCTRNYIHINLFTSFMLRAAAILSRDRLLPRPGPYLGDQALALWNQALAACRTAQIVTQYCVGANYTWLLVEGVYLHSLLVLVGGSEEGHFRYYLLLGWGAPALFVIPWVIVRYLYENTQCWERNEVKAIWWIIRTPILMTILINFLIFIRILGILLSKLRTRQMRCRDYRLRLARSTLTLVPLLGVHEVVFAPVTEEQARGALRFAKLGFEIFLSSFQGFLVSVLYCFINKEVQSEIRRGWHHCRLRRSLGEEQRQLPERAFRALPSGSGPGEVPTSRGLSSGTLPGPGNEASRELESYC

[5] = Half life in fasted Beagle dog at 0.25 mg/kg, iv; format: ADME, organism-based, Canis lupus familiaris; set-up: dose 0.25 mg/kg, route intravenous; conditions: in vivo
Summary of the method: (§1)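 Dogs were dosed at 0.25 mg/kg iv and 0.5 mg/kg po, and plasma concentration was followed over time. Half-life came from the iv arm; clearance, Cmax and Tmax were also derived.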

[6] = Half life in fasted Sprague-Dawley rat plasma at 1.6 mg/kg, iv by HTLC-MS/MS analysis; format: ADME, organism-based; set-up: dose 1.6 mg/kg, route intravenous
Summary of the method: (§2)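 Rats were dosed intravenously and perorally in separate arms, and plasma concentration-time profiles were obtained. Half-life was taken from the iv arm. Clearance, oral bioavailability, Cmax and Tmax were derived from the profiles.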

Glucagon receptor [7] = target: Glucagon receptor (Rattus norvegicus, UniProt P30082); test: Binding affinity to glucagon receptor in rat liver membrane by membrane filter assay; format: cell membranes
[8] = Binding affinity to glucagon receptor in pig liver membrane by membrane filter assay; format: cell membranes, Sus scrofa
[9] = Tmax in fasted Beagle dog at 0.25 mg/kg, iv and 0.5 mg/kg, po; format: ADME, organism-based, Canis lupus familiaris; conditions: in vivo
Summary of the method: (§3)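 Plasma concentration–time profiles were recorded after separate intravenous and peroral dosing at the per-compound doses listed. T_max is reported in min alongside C_max (ng/mL), intravenous half-life and clearance ((mL/min)/kg).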

[10] = Oral bioavailability in fasted Beagle dog at 0.5 mg/kg; format: ADME, organism-based, Canis lupus familiaris; conditions: in vivo
Summary of the method: (§4)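 Separate intravenous and peroral dosing arms per compound, with plasma concentration followed against time. Oral bioavailability (F_po) is reported per compound together with the intravenous half-life and clearance. The dose used for each arm is listed per compound.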

Glucagon receptor [11] = target: T1, Glucagon receptor; test: Binding affinity to human recombinant glucagon receptor expressed in BHK cells by membrane filter assay; format: cell-based
Hepatocyte [12] = test: Inhibition of glucagon-stimulated glucose production in human primary hepatocytes preincubated for 10 mins before glucagon addition by NADH-linked hexokinase assay; format: functional, cell-based
Summary of the method: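 Cultured primary human hepatocytes were preincubated with compound for 10 min, then glycogenolysis was induced with 5 nM glucagon for 60 min. Glucose in the medium was measured against basal glycogenolysis. Albumin was present in the assay medium. IC50 was calculated from four experiments, mean ± SEM.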

Hepatocyte [13] = test: Inhibition of glucagon-stimulated glucose production in rat primary hepatocytes; format: functional, cell-based
[14] = Clearance in fasted Sprague-Dawley rat at 1.6 mg/kg, iv and 3.15 mg/kg, po by HTLC-MS/MS analysis; format: ADME, organism-based; conditions: in vivo; summary of the method: as §2
[15] = Tmax in fasted Sprague-Dawley rat at 1.6 mg/kg, iv and 3.15 mg/kg, po by HTLC-MS/MS analysis; format: ADME, organism-based; conditions: in vivo; summary of the method: as §3
[16] = Binding affinity to glucagon receptor in dog liver membrane by membrane filter assay; format: cell membranes, Canis lupus familiaris
Glucagon receptor [17] = target: Glucagon receptor (Mus musculus, UniProt Q61606); test: Binding affinity to glucagon receptor in mouse liver membrane by membrane filter assay; format: cell membranes
[18] = Oral bioavailability in fasted Sprague-Dawley rat at 3.15 mg/kg by HTLC-MS/MS analysis; format: ADME, organism-based; conditions: in vivo; summary of the method: as §4
[19] = Binding affinity to glucagon receptor in monkey liver membrane by membrane filter assay; format: cell membranes, Macaca mulatta
[20] = target: T2, Gastric inhibitory polypeptide receptor; test: Binding affinity to human recombinant GIPR expressed in BHK cells by membrane filter assay; format: cell-based
[21] = Cmax in fasted Beagle dog at 0.25 mg/kg, iv and 0.5 mg/kg, po; format: ADME, organism-based, Canis lupus familiaris; conditions: in vivo; summary of the method: as §1
[22] = Binding affinity to glucagon receptor in rabbit liver membrane by membrane filter assay; format: cell membranes, Oryctolagus cuniculus
[23] = Clearance in fasted Beagle dog at 0.25 mg/kg, iv and 0.5 mg/kg, po; format: ADME, organism-based, Canis lupus familiaris; conditions: in vivo; summary of the method: as §1
[24] = Cmax in fasted Sprague-Dawley rat at 1.6 mg/kg, iv and 3.15 mg/kg, po by HTLC-MS/MS analysis; format: ADME, organism-based; conditions: in vivo; summary of the method: as §2
[25] = Cmax in fasted Sprague-Dawley rat at 1.66 mg/kg, iv and 3.34 mg/kg, po by HTLC-MS/MS analysis; format: ADME, organism-based; conditions: in vivo; summary of the method: as §2
[26] = Tmax in fasted Sprague-Dawley rat at 1.66 mg/kg, iv and 3.34 mg/kg, po by HTLC-MS/MS analysis; format: ADME, organism-based; conditions: in vivo; summary of the method: as §3
[27] = Half life in fasted Sprague-Dawley rat plasma at 1.66 mg/kg, iv by HTLC-MS/MS analysis; format: ADME, organism-based; set-up: dose 1.66 mg/kg, route intravenous; summary of the method: as §2
[28] = Oral bioavailability in fasted Sprague-Dawley rat at 3.34 mg/kg by HTLC-MS/MS analysis; format: ADME, organism-based; conditions: in vivo; summary of the method: as §4
[29] = Clearance in fasted Sprague-Dawley rat at 1.66 mg/kg, iv and 3.34 mg/kg, po by HTLC-MS/MS analysis; format: ADME, organism-based; conditions: in vivo; summary of the method: as §2
[30] = Cmax in fasted Sprague-Dawley rat at 1.66mg/kg, iv and 3 mg/kg, po; format: ADME, organism-based; set-up: dose 3 mg/kg, route oral; conditions: in vivo; summary of the method: as §2
[31] = Oral bioavailability in fasted Sprague-Dawley rat at 3 mg/kg by HTLC-MS/MS analysis; format: ADME, organism-based; conditions: in vivo; summary of the method: as §4
[32] = Tmax in fasted Sprague-Dawley rat at 1.6mg/kg, iv and 3 mg/kg, po; format: ADME, organism-based; set-up: dose 3 mg/kg, route oral; conditions: in vivo; summary of the method: as §3
[33] = Clearance in fasted Sprague-Dawley rat at 1.66 mg/kg, iv and 3 mg/kg, po; format: ADME, organism-based; conditions: in vivo; summary of the method: as §2

T1 sequence (P47871 whole entry): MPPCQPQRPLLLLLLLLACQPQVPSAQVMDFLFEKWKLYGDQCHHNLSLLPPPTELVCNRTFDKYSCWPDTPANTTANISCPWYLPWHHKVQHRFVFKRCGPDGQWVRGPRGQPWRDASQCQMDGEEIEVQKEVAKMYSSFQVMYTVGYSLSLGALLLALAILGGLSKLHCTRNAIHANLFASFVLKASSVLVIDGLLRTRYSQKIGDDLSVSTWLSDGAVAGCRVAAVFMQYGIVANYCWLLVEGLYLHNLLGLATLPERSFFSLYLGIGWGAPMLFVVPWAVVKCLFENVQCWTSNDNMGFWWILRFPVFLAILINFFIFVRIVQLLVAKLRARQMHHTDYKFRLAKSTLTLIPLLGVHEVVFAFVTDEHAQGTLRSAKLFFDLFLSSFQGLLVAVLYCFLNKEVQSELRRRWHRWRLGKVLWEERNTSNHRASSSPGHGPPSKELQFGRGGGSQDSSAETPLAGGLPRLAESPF
Glucagon receptor (Mus musculus, UniProt Q61606), sequence (Q61606 whole entry): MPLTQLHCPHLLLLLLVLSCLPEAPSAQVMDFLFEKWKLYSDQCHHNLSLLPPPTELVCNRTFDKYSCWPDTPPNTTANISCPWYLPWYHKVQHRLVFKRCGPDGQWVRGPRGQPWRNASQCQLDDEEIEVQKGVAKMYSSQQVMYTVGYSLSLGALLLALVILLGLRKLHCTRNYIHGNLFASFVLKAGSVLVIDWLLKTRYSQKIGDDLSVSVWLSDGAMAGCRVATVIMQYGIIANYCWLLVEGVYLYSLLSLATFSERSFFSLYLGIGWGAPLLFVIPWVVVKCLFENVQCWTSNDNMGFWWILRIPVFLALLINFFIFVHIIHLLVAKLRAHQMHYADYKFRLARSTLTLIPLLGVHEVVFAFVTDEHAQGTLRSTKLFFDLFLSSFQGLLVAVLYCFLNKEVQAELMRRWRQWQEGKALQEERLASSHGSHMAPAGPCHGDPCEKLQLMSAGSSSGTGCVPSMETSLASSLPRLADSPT
Glucagon receptor (Rattus norvegicus, UniProt P30082), sequence (P30082 whole entry): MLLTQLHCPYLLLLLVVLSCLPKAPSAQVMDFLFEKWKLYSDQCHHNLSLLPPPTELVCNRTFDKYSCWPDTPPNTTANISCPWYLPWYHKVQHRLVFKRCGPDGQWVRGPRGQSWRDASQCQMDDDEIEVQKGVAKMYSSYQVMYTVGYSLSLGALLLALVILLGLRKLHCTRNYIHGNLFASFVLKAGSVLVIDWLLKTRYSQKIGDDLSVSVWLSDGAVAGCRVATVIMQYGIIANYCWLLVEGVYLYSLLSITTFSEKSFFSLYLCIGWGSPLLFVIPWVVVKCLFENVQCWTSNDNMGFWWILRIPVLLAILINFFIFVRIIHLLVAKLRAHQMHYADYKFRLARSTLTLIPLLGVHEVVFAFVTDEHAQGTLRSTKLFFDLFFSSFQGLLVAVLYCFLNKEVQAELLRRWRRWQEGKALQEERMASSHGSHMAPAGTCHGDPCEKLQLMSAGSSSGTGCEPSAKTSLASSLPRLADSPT

Row | SMILES | IC50 (Glucagon receptor [1]) [nM] | fold change (FC) (Homo sapiens [2]) | fold change (FC) (Homo sapiens [3]) | IC50 [4] [nM] | IC50 (Glucagon receptor [7]) [nM] | IC50 (Glucagon receptor [11]) [nM] | IC50 (Glucagon receptor [17]) [nM] | IC50 [19] [nM] | IC50 [20] [nM] | half-life [27] [h] | IC50 (Hepatocyte [12]) [nM] | inhibition (Hepatocyte [13]) | also measured
1 | O=C(O)CCNC(=O)c1ccc(CN(c2ccc(C3=CCCCC3)cc2)c2nc(-c3ccc(Cl)cc3)c(-c3ccccc3)s2)cc1 | 86 | > 50 | 5 | 1000 |  |  |  |  |  |  |  |  | 
2 | O=C(O)CCNC(=O)c1ccc(CN(c2ccc3c(c2)CCCC3)c2nc(-c3ccc(Cl)c(Cl)c3)cs2)cc1 | 79 | > 50 | 5 | 830 | 1600 | 54 | 452 | 55 | 390 |  | 4000 | inactive | half-life [5]: 2.07 h; half-life [6]: 1.73 h; IC50 [8]: 3300 nM; Tmax [9]: 0.85 h; bioavailability [10]: 92%; clearance [14]: 5 mL/min/kg; Tmax [15]: 1 h; IC50 [16]: 81 nM; bioavailability [18]: 36%; Cmax [21]: 1190 ng/mL; IC50 [22]: 1900 nM; clearance [23]: 1.44 mL/min/kg; Cmax [24]: 1180 ng/mL
3 | O=C(NC[C@@H](O)C(=O)O)c1ccc(CN(c2ccc3c(c2)CCC3)c2nc(-c3ccc(C(F)(F)F)cc3)cs2)cc1 | 261 | > 50 | 5 | > 1000 |  |  |  |  |  |  |  |  | 
4 | CC(C)(C)c1ccc(-c2csc(N(Cc3ccc(C(=O)NCCC(=O)O)cc3)c3ccc(C(C)(C)C)cc3)n2)cc1 | 315 | > 50 | 5 | 729 |  |  |  |  |  |  |  |  | 
5 | O=C(O)CCNC(=O)c1ccc(N(Cc2ccc3c(c2)Cc2ccccc2-3)c2nc(-c3ccc(OC(F)(F)F)cc3)cs2)cc1 | 81 | > 50 | 5 | 732 |  |  |  |  |  | 0.767 |  |  | Cmax [30]: 82 ng/mL; bioavailability [31]: 13%; Tmax [32]: 1.5 h; clearance [33]: 31 mL/min/kg
6 | O=C(O)CCNC(=O)c1ccc(CN(c2ccc3c(c2)CCC3)c2nc(-c3ccc(OC(F)(F)F)cc3)cs2)cc1 | 85 | > 50 | 5 | 950 | 4400 | 96 | 680 | 94 | 770 | 1.02 | 8600 | inactive | Cmax [25]: 704 ng/mL; Tmax [26]: 4 h; bioavailability [28]: 87%; clearance [29]: 15 mL/min/kg

The next lines start with results.

Row | IC50 (Glucagon receptor [1]) [nM] | fold change (FC) (Homo sapiens [2]) | fold change (FC) (Homo sapiens [3]) | IC50 [4] [nM] | IC50 (Glucagon receptor [7]) [nM] | IC50 (Glucagon receptor [11]) [nM] | IC50 (Glucagon receptor [17]) [nM] | IC50 [19] [nM] | IC50 [20] [nM] | half-life [27] [h] | SMILES | IC50 (Hepatocyte [12]) [nM] | inhibition (Hepatocyte [13]) | also measured
7 | 131 | > 50 | 5 | 584 |  |  |  |  |  |  | Cc1cc(N(Cc2ccc(C(=O)NCCC(=O)O)cc2)c2nc(-c3cc(C(F)(F)F)cc(C(F)(F)F)c3)cs2)ccc1C(C)C |  |  | 
8 | 86 | > 50 | 5 | 1100 | 5400 | 64 | 830 | 81 | 510 | 2.18 | O=C(O)CCNC(=O)c1ccc(CN(c2ccc3c(c2)CCC3)c2nc(-c3ccc(C(F)(F)F)cc3)cs2)cc1 | < 20000 | inactive | Cmax [25]: 920 ng/mL; Tmax [26]: 1 h; bioavailability [28]: 89%; clearance [29]: 13 mL/min/kg
9 | 119 | > 50 | 5 | 633 |  | 93 |  |  | 293 |  | Cc1cc(N(Cc2ccc(C(=O)NCCC(=O)O)cc2)c2nc(-c3ccc(C(F)(F)F)cc3)cs2)ccc1C(C)C |  |  | 
